From ChEMBL document CHEMBL2390889, “Synthesis and anticancer activity of acyl thioureas bearing pyrazole moiety” (2013)

Columns and labels:
Type in all cases: functional
HepG2 [1] = test: Anticancer activity against human HepG2 cells assessed as viable cells at 10^-4 M after 24 hrs by XTT assay relative to control; settings: HepG2, 24 h, read-out: Activity
Summary of the method: (§1)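 DLD-1, HepG2 and Jurkat cells were grown in low-glucose DMEM with 10% FBS, 1% L-glutamine, 100 IU/mL penicillin and streptomycin at 37 °C under 5% CO2. They were seeded at 10 × 10^4 cells/well and treated with a 10-fold dilution series from 10^-4 to 10^-8 M for 24 or 48 h. XTT was then added, absorbance read at 450 nm after 4 h, and viability expressed as % of untreated control (set to 100%).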

DLD-1 [2] = test: Anticancer activity against human DLD1 cells assessed as viable cells at 10^-5 M after 24 hrs by XTT assay relative to control; settings: DLD-1, 24 h, read-out: Activity; summary of the method: as §1
Jurkat [3] = test: Anticancer activity against human Jurkat cells assessed as viable cells at 10^-5 M after 48 hrs by XTT assay relative to control; settings: read-out: Activity; summary of the method: as §1
HepG2 [4] = test: Anticancer activity against human HepG2 cells assessed as viable cells at 10^-5 M after 24 hrs by XTT assay relative to control; settings: HepG2, 24 h, read-out: Activity; summary of the method: as §1
DLD-1 [5] = test: Anticancer activity against human DLD1 cells assessed as viable cells at 10^-4 M after 48 hrs by XTT assay relative to control; settings: DLD-1, 48 h, read-out: Activity; summary of the method: as §1
Jurkat [6] = test: Anticancer activity against human Jurkat cells assessed as viable cells at 10^-4 M after 48 hrs by XTT assay relative to control; settings: read-out: Activity; summary of the method: as §1
HepG2 [7] = test: Anticancer activity against human HepG2 cells assessed as viable cells at 10^-5 M after 48 hrs by XTT assay relative to control; settings: HepG2, 48 h, read-out: Activity; summary of the method: as §1
Jurkat [8] = test: Anticancer activity against human Jurkat cells assessed as viable cells at 10^-5 M after 24 hrs by XTT assay relative to control; settings: read-out: Activity; summary of the method: as §1
Jurkat [9] = test: Anticancer activity against human Jurkat cells assessed as viable cells at 10^-4 M after 24 hrs by XTT assay relative to control; settings: read-out: Activity; summary of the method: as §1
DLD-1 [10] = test: Anticancer activity against human DLD1 cells assessed as viable cells at 10^-5 M after 48 hrs by XTT assay relative to control; settings: DLD-1, 48 h, read-out: Activity; summary of the method: as §1
HepG2 [11] = test: Anticancer activity against human HepG2 cells assessed as viable cells at 10^-4 M after 48 hrs by XTT assay relative to control; settings: HepG2, 48 h, read-out: Activity; summary of the method: as §1
DLD-1 [12] = test: Anticancer activity against human DLD1 cells assessed as viable cells at 10^-4 M after 24 hrs by XTT assay relative to control; settings: DLD-1, 24 h, read-out: Activity; summary of the method: as §1

| Compound | viability at 100 µM (HepG2 [1]) | viability at 10 µM (DLD-1 [2]) | viability at 10 µM (Jurkat [3]) | viability at 10 µM (HepG2 [4]) | viability at 100 µM (DLD-1 [5]) | viability at 100 µM (Jurkat [6]) | viability at 10 µM (HepG2 [7]) | viability at 10 µM (Jurkat [8]) | viability at 100 µM (Jurkat [9]) | viability at 10 µM (DLD-1 [10]) | viability at 100 µM (HepG2 [11]) | viability at 100 µM (DLD-1 [12]) |
| --- | --- | --- | --- | --- | --- | --- | --- | --- | --- | --- | --- | --- |
| O=C(NC(=S)Nc1ccc(Br)cc1)c1nn(-c2ccccc2)c(-c2ccccc2)c1C(=O)c1ccccc1 | 55.2% | 78.1% | 87.5% | 51.5% | 50.1% | 40.1% | 27.8% | 100% | 78.1% | 62.5% | 27.2% | 65.2% |
| O=C(NC(=S)NCc1ccccc1)c1nn(-c2ccccc2)c(-c2ccccc2)c1C(=O)c1ccccc1 | 49.2% | 75.2% | 23.1% | 56.4% | 55.9% | 17.9% | 40.6% | 34.7% | 36.6% | 65.5% | 39.8% | 64.2% |
| O=C(NC(=S)Nc1ncccn1)c1nn(-c2ccccc2)c(-c2ccccc2)c1C(=O)c1ccccc1 | 44.3% | 88.5% | 28% | 51.1% | 75.5% | 23.4% | 31.2% | 100% | 86.2% | 81.4% | 28.8% | 80.4% |
| NC(=O)c1ccc(NC(=S)NC(=O)c2nn(-c3ccccc3)c(-c3ccccc3)c2C(=O)c2ccccc2)cc1 | 38.1% | 100% | 66.3% | 44.2% | 96.6% | 39.2% | 27.3% | 100% | 100% | 95.2% | 22.9% | 100% |
| COc1ccc(NC(=S)NC(=O)c2nn(-c3ccccc3)c(-c3ccccc3)c2C(=O)c2ccccc2)cc1 | 36.5% | 80.5% | 87.5% | 42% | 62.1% | 8.98% | 27.9% | 37.8% | 31.1% | 68.2% | 22.6% | 71.2% |
| Cc1ccc(NC(=S)NC(=O)c2nn(-c3ccccc3)c(-c3ccccc3)c2C(=O)c2ccccc2)cc1 | 49.2% | 65.1% | 14.2% | 51.6% | 40.2% | 12.5% | 27.7% | 50.3% | 30% | 48.5% | 25.9% | 57.1% |
